Type in all cases: cell-based
For assay [1], the target named is T1, D(4) dopamine receptor (Homo sapiens, UniProt P21917).
T1 sequence (P21917 whole entry): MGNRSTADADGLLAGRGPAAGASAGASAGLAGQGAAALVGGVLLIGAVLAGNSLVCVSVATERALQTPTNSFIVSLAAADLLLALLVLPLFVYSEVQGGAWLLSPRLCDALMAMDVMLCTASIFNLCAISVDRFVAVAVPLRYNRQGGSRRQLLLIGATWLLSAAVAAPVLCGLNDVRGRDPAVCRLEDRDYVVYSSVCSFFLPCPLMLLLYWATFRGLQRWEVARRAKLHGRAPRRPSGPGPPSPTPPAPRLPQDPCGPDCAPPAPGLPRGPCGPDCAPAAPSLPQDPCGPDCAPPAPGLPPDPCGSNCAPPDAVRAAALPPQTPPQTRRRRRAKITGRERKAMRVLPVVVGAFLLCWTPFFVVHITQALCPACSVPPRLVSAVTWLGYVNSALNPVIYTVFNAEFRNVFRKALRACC
Description: Displacement of [3H] Spiperone from human D4.4 receptor expressed in CHO cells by competitive radioligand binding assay. In general terms: Loss of bound radioactivity is the signal in a displacement assay; it reports binding, not function.

For assay [2], the target named is T2, D(2) dopamine receptor (Homo sapiens, UniProt P14416). Description: Displacement of [3H] Spiperone from human D2L receptor expressed in CHO cells by competitive radioligand binding assay.
T2 sequence (P14416 whole entry): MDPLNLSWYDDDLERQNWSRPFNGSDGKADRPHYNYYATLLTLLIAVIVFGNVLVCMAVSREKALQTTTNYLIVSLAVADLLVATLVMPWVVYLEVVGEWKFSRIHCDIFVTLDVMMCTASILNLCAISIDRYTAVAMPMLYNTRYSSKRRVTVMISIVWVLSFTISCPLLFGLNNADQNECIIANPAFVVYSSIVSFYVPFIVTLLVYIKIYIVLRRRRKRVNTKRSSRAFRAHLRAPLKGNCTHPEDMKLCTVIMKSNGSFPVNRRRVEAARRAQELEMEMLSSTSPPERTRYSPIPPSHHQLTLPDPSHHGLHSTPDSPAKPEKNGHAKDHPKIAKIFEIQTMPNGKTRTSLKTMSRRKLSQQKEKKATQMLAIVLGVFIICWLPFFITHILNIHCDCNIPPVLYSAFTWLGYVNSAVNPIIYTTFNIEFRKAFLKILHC
Assay [3] concerns the target T2, D(2) dopamine receptor. Description: Displacement of [3H] Spiperone from human D2S receptor expressed in CHO cells by competitive radioligand binding assay.
The species entered for assay [4] is Homo sapiens. The assay is described as follows: Selectivity index, ratio of Ki for displacement of [3H] Spiperone from human D2S receptor expressed in CHO cells to Ki for displacement of [3H] Spiperone from human D4.4 receptor expressed in CHO cells. Put shortly:
(§1)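 Competition binding against [3H]spiperone on membranes of CHO cells stably expressing cloned human D2L, D2S, D3 or D4.4 receptors. Ki from monophasic curve fits; mean ± SEM of three to seven experiments, each in triplicate. Selectivity calculated as Ki(D2L, D2S or D3) divided by Ki(D4.4).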

The species entered for assay [5] is Homo sapiens. The assay is described as follows: Selectivity index, ratio of Ki for displacement of [3H] Spiperone from human D3 receptor expressed in CHO cells to Ki for displacement of [3H] Spiperone from human D4.4 receptor expressed in CHO cells. An outline of the steps: as §1
Assay [6] addresses D(3) dopamine receptor (Homo sapiens, UniProt P35462). The assay is described as follows: Displacement of [3H] Spiperone from human D3 receptor expressed in CHO cells by competitive radioligand binding assay.
For assay [7], the species on record is Homo sapiens. The assay is described as follows: Selectivity index, ratio of Ki for displacement of [3H] Spiperone from human D2L receptor expressed in CHO cells to Ki for displacement of [3H] Spiperone from human D4.4 receptor expressed in CHO cells. An outline of the steps: as §1

SMILES strings stand for the structures.

Sequence of D(3) dopamine receptor (P35462 whole entry): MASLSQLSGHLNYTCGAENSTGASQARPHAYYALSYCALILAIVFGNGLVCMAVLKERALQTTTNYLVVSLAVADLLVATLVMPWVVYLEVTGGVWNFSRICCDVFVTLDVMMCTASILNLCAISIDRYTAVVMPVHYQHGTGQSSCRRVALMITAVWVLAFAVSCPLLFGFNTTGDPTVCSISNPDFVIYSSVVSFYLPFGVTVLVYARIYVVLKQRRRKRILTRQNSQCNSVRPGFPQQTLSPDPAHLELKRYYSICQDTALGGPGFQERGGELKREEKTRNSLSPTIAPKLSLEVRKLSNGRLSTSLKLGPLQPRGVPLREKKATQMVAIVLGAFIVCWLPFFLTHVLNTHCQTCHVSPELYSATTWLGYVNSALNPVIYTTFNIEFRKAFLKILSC

Regarding `COc1ccccc1N1CCN(CCCNC(=O)NN(Cc2ccccc2)c2ccc(Br)cc2)CC1`, the Ki – broadly, a dissociation constant, usually derived from enzyme kinetics or from competition with a known ligand – in assay [1] came out at 3.4 nM; in assay [2], 55 nM; in assay [3], 34 nM; in assay [6], 130 nM. For the same molecule, the Ratio Ki in assay [4] was determined as 10; in assay [5], 38; in assay [7] it was 16.
Turning to `COc1ccc(N(Cc2cccc(OC)c2)NC(=O)NCCCN2CCN(c3ccccc3OC)CC2)cc1`, the inhibition constant Ki in assay [1] is 33 nM; in assay [2], 150 nM; in assay [3], 110 nM; in assay [6], 320 nM. Moreover, the results for the Ratio Ki in assay [4], in assay [5] and in assay [7] were 3.3, 9.7 and 4.5, respectively.
Regarding `O=C(NCCCN1CCN(c2ccc(I)cc2)CC1)NN(Cc1ccccc1)c1ccccc1`, the inhibition constant (Ki) in assay [1] worked out at 21 nM; in assay [2], 690 nM; in assay [3], 670 nM; in assay [6] it was 1300 nM. For the same molecule, the Ratio Ki in assay [4] was found to be 32; in assay [5] it was 62; in assay [7], 33.
Regarding `COc1cccc(CN(NC(=O)NCCCN2CCN(c3ccccc3OC)CC2)c2ccc(F)cc2)c1`, the inhibition constant (Ki) in assay [1] worked out at 5.9 nM; in assay [2], 110 nM; in assay [3], 62 nM; in assay [6], 150 nM. The results for the Ratio Ki in assay [4], in assay [5] and in assay [7] were 11, 25 and 19, respectively.
In the case of `O=C(NCCCN1CCN(c2ncccn2)CC1)NN(Cc1ccccc1)c1ccccc1`, the inhibitory constant (Ki) in assay [1] came out at 18 nM; in assay [2], 580 nM; in assay [3], 440 nM; in assay [6] it was 2000 nM. Further, the results for the Ratio Ki in assay [4], in assay [5] and in assay [7] were 24, 110 and 32, respectively.
As to `COc1ccccc1N1CCN(CCCNC(=O)/N=N/c2ccc(F)cc2)CC1`, the Ki in assay [1] is 20 nM; in assay [2], 110 nM; in assay [3], 51 nM; in assay [6] it was 140 nM. Besides, the Ratio Ki worked out at 2.6 in assay [4], 7 in assay [5] and 5.5 in assay [7].
In the case of `COc1ccccc1N1CCN(CCCNC(=O)NN(Cc2ccc(-c3ccccc3)cc2)c2ccc(F)cc2)CC1`, the Ki in assay [1] was determined as 5.9 nM; in assay [2], 140 nM; in assay [3] it was 42 nM; in assay [6] it was 110 nM. Further, the Ratio Ki in assay [4] was found to be 7.1; in assay [5] it was 19; in assay [7], 24.
Turning to `O=C(NCCCN1CCN(c2ccc(Br)cc2)CC1)NN(Cc1ccc(F)cc1)c1ccccc1`, the Ki in assay [1] was 46 nM; in assay [2], 790 nM; in assay [3], 620 nM; in assay [6], 1400 nM. For the same molecule, the Ratio Ki in assay [4] amounted to 13; in assay [5] it was 30; in assay [7], 17.
`COc1ccccc1N1CCN(CCNC(=O)/N=N/c2ccc(F)cc2)CC1`: the Ki in assay [1] stood at 36 nM; in assay [2], 270 nM; in assay [3], 140 nM; in assay [6], 120 nM. The figures for the Ratio Ki in assay [4], in assay [5] and in assay [7] were 3.9, 3.3 and 7.5, respectively.
Turning to `COc1ccccc1N1CCN(CCCNC(=O)NN(Cc2ccc(C#N)cc2)c2ccc(Cl)cc2Cl)CC1`, the inhibition constant Ki in assay [1] worked out at 12 nM; in assay [2], 150 nM; in assay [3], 94 nM; in assay [6], 280 nM. In addition, the Ratio Ki in assay [4] came to 7.8; in assay [5], 23; in assay [7], 13.
On to `O=C(NCCN1CCN(c2ccc(Br)cc2)CC1)NN(Cc1ccccc1)c1ccccc1`, for which the Ki in assay [1] stood at 28 nM; in assay [2] it was 390 nM; in assay [3], 430 nM; in assay [6] it was 1800 nM. Moreover, the Ratio Ki in assay [4] is 15; in assay [5] it was 64; in assay [7], 14.
For the molecule `COc1ccccc1N1CCN(CCCNC(=O)NN(Cc2ccccc2)c2ccc(Cl)cc2Cl)CC1`, the Ki in assay [1] was 15 nM; in assay [2], 35 nM; in assay [3], 24 nM; in assay [6], 61 nM. Besides, the Ratio Ki in assay [4] stood at 1.6; in assay [5], 4; in assay [7] it was 2.3.
`O=C(NCCCN1CCN(c2ccc(Cl)cc2)CC1)NN(Cc1ccc(F)cc1)c1ccccc1`: the inhibitory constant (Ki) in assay [1] was 17 nM; in assay [2], 500 nM; in assay [3] it was 380 nM; in assay [6], 850 nM. For the same molecule, the Ratio Ki in assay [4] turned out to be 22; in assay [5] it was 50; in assay [7] it was 29.
As to `COc1ccccc1N1CCN(CCCNC(=O)NN(Cc2ccc(C#N)cc2)c2ccc(F)cc2)CC1`, the inhibition constant Ki was 15 nM in assay [1], 210 nM in assay [2], 120 nM in assay [3] and 640 nM in assay [6]. Moreover, the figures for the Ratio Ki in assay [4], in assay [5] and in assay [7] were 8, 43 and 14, respectively.
As for `COc1ccccc1N1CCN(CCCNC(=O)NN(Cc2ccccc2F)c2ccc(Cl)cc2)CC1`, the inhibition constant (Ki) in assay [1] was 2.6 nM; in assay [2] it was 41 nM; in assay [3], 26 nM; in assay [6], 95 nM. The Ratio Ki in assay [4] was determined as 10; in assay [5] it was 36; in assay [7], 16.
With `COc1ccc(N(Cc2ccccc2F)NC(=O)NCCCN2CCN(c3ccccc3OC)CC2)cc1`, the Ki in assay [1] is 2.6 nM; in assay [2] it was 42 nM; in assay [3] it was 19 nM; in assay [6] it was 76 nM. Besides, the Ratio Ki amounted to 7.3 in assay [4], 29 in assay [5] and 16 in assay [7].
For `COc1ccc(N(Cc2cccc(F)c2)NC(=O)NCCCN2CCN(c3ccccc3OC)CC2)cc1`, the Ki is 6.2 nM in assay [1], 59 nM in assay [2], 35 nM in assay [3] and 86 nM in assay [6]. In addition, the results for the Ratio Ki in assay [4], in assay [5] and in assay [7] were 5.6, 14 and 10, respectively.
Regarding `COc1ccccc1N1CCN(CCNC(=O)NN(Cc2ccccc2)c2ccc(F)cc2)CC1`, the inhibition constant Ki in assay [1] was 9 nM; in assay [2], 100 nM; in assay [3], 71 nM; in assay [6] it was 700 nM. The values for the Ratio Ki in assay [4], in assay [5] and in assay [7] were 7.9, 78 and 11, respectively.
On to `COc1ccc(N(Cc2ccc(C#N)cc2)NC(=O)NCCCN2CCN(c3ccccc3OC)CC2)cc1`, for which the inhibition constant (Ki) in assay [1] was determined as 16 nM; in assay [2] it was 250 nM; in assay [3] it was 110 nM; in assay [6], 220 nM. Moreover, the Ratio Ki in assay [4] was 6.9; in assay [5], 14; in assay [7], 16.
Consider `COc1ccc(N(Cc2ccc(F)cc2)NC(=O)NCCCN2CCN(c3ccccc3OC)CC2)cc1`, for which the inhibition constant Ki in assay [1] was found to be 2.9 nM; in assay [2] it was 160 nM; in assay [3], 110 nM; in assay [6], 400 nM. Further, the Ratio Ki in assay [4] was 38; in assay [5], 140; in assay [7], 55.
In the case of `COc1ccccc1N1CCN(CCCNC(=O)NN(Cc2cccc(F)c2)c2ccc(F)cc2)CC1`, the inhibitory constant (Ki) was 3.8 nM in assay [1], 73 nM in assay [2], 46 nM in assay [3] and 88 nM in assay [6]. In addition, the Ratio Ki in assay [4] was found to be 12; in assay [5], 23; in assay [7] it was 19.
Turning to `COc1ccccc1N1CCN(CCCNC(=O)NN(Cc2ccccc2F)c2ccc(F)cc2)CC1`, the Ki in assay [1] worked out at 3.6 nM; in assay [2], 92 nM; in assay [3] it was 47 nM; in assay [6], 160 nM. Further, the values for the Ratio Ki in assay [4], in assay [5] and in assay [7] were 13, 44 and 26, respectively.
With `C=CCN(NC(=O)NCCCN1CCN(c2ccccc2OC)CC1)c1ccc(OC)cc1`, the inhibitory constant (Ki) came out at 61 nM in assay [1], 180 nM in assay [2], 340 nM in assay [3] and 660 nM in assay [6]. The figures for the Ratio Ki in assay [4], in assay [5] and in assay [7] were 5.6, 11 and 3, respectively.
`COc1ccccc1N1CCN(CCCCNC(=O)/N=N/c2ccc(F)cc2)CC1`: the Ratio Ki in assay [4] was 0.36; in assay [5], 0.033; in assay [7], 0.4. Moreover, the affinity in assay [6] corresponds to a Ki of 3.1 nM.
With `Cc1cccc(C(=O)NCN2CCN(c3ccccc3C#N)CC2)c1` [PD-168,077], the Ki in assay [2] is 2300 nM; in assay [3], 1100 nM; in assay [6], 4700 nM.
Regarding `O=C(NCCCN1CCN(c2ccc(Br)cc2)CC1)NN(Cc1ccccc1)c1ccccc1`, the figures for the inhibition constant Ki in assay [1] and in assay [6] were 14 nM and 1500 nM, respectively.

The record behind these values is ChEMBL document CHEMBL4321823, “Benzyl Phenylsemicarbazides: A Chemistry-Driven Approach Leading to G Protein-Biased Dopamine D4 Receptor Agonists with High Subtype Selectivity” (J Med Chem, 2019).
